Published values of several laboratories.
Compare with care: the assays were run in different laboratories.
Target: MAP kinase-activated protein kinase 5 (MAPKAPK5, Homo sapiens, UniProt Q8IW41)

SMILES | effect on | mode | technique | concentration | endpoint | result
CC(C)(O)[C@H]1CC[C@H](Nc2ccc3ncc(-c4cccc(C(F)(F)F)c4)n3n2)CC1 | enzyme activity | inhibitor | – | 1 µM | remaining activity | 105%
CNC(=O)c1cc(Oc2ccc(NC(=O)Nc3ccc(Cl)c(C(F)(F)F)c3)cc2)ccn1 | enzyme activity | inhibitor | – | 0.3 µM | inhibition | 18%
CNc1cccc2cc(C(=O)Nc3ccc(C(=O)O)cc3)c(=O)[nH]c12 | enzyme activity | inhibitor | – | 10 µM | inhibition | 20%
Nc1nc(Nc2ccccc2)sc1C(=O)c1c(F)cccc1F | enzyme activity | inhibitor | – | 10 µM | remaining activity | 63%
O=C(CSc1nc2nccnc2c(=O)n1CCc1ccccc1)Nc1nccs1 | enzyme activity | inhibitor | – | 10 µM | inhibition | -2%
C[C@H](c1ccc(F)cc1)N(Cc1cccc(C(=O)O)c1)C(=O)c1cnc2ccccc2c1 | cell-free assay | – | competition with immobilised ligand | 1 µM | remaining binding | 96%
C[C@@H]1CCN(C(=O)CC#N)C[C@@H]1N(C)c1ncnc2[nH]ccc12 | cell-free assay | inhibitor | – | 0.5 µM | remaining signal | 97.3%
CC(C)c1ccc(NC(=O)c2cccs2)c(-c2nc3ccccc3[nH]c2=O)c1 | enzyme activity | inhibitor | – | 1 µM | activity vs control | 106%
C[C@H](NC(=O)c1cnc2n1[C@](C)(Cc1ccc(C#N)cc1)C(=O)N2c1cc(Cl)c(F)c(Cl)c1)C(=O)NC1(c2ccccn2)CC1 | cell-free assay | – | competition with immobilised ligand | 1 µM | remaining binding | 96%
CC/C(=N\NC(=O)NCc1cccc(O)c1)c1ccc(O)c(C)c1O | enzyme activity | inhibitor | – | 0.1 µM | inhibition | -8%
Cc1ccc(Nc2nccc(N(C)c3ccc4c(C)n(C)nc4c3)n2)cc1S(N)(=O)=O | enzyme activity | inhibitor | – | 10 µM | inhibition | 4%
Cc1cnc(NC2CCOCC2)nc1-n1cnc(C(=O)NC(CN)c2cc(F)cc(Cl)c2)c1 (stereo not shown) | enzyme activity | inhibitor | radiometric | 1 µM | remaining activity | 114%
CC(C)(C)c1nc2c(s1)c1nc(N)ncc1c1ccc(NS(=O)(=O)c3c(F)cccc3F)c(F)c12 | enzyme activity | inhibitor | radiometric | 1 µM | remaining activity | 83%
CC(C)(C)C(=O)c1sc(NC2CCCCC2)nc1N | enzyme activity | inhibitor | – | 10 µM | remaining activity | 103%
N#CCCc1ccc2c(c1)-c1[nH]c3ccc([N+](=O)[O-])cc3c1CC(=O)N2 | cell-free assay | – | – | 0.5 µM | remaining signal | 94.3%
Cc1ccc(NC(=O)c2ccc(C)c(C(F)(F)F)c2)cc1C#Cc1nn(C2CCC(O)CC2)c2ncnc(N)c12 (stereo not shown) | cell-free assay | – | – | 10 µM | remaining signal | 77%
COc1cc(Nc2cnc(C#N)c(O[C@H](C)CN(C)C)n2)ncc1-c1cnn(C)c1 | enzyme activity | inhibitor | radiometric | 10 µM | remaining activity | 97%

SMILES | effect on | mode | technique | concentration | endpoint | result
C=CC(=O)Nc1cc(Nc2nccc(Nc3cc(Cl)c(F)cc3C(C)(C)O)n2)c(OC)cc1N1CC[C@@H](N(C)C)C1 | enzyme activity | inhibitor | – | 1 µM | inhibition | 19%
Oc1ccc(-c2nc(-c3ccncc3)c(-c3ccc(F)cc3)[nH]2)cc1 | cell-free assay | – | – | 0.5 µM | remaining signal | 102%
Cc1cc(-n2nc(Cc3cc(F)cc(C(F)(F)F)c3)nc2C)ccc1C(N)=O | cell-free assay | – | competition with immobilised ligand | 1 µM | remaining binding | 100%
Cc1sc(C(=O)NC2COC2)cc1-n1cc(NC(=O)Nc2c(F)cccc2Cl)cn1 | enzyme activity | inhibitor | – | 10 µM | remaining activity | 96.5%
COc1cc(/C=C/C(=O)CC(=O)/C=C/c2ccc(O)c(OC)c2)ccc1O | enzyme activity | inhibitor | – | 1 µM | activity vs control | 101%
CN(C)c1ncnc(-c2ccc3nc(Nc4cc(CN5CCN(C(=O)CC(F)(F)F)CC5)ccn4)[nH]c3c2)c1Cl | cell-free assay | – | competition with immobilised ligand | 1 µM | remaining binding | 96%
CNCc1ccc(-c2cc(-c3nc(-c4ccc(S(=O)(=O)C(C)C)cc4)cnc3N)on2)cc1 | enzyme activity | inhibitor | – | 2 µM | inhibition | 0%
Cn1cnc(Br)c1C1=CN(c2ncnc3[nH]cnc23)CCS1 | enzyme activity | inhibitor | radiometric | 50 nM | inhibition | 20.3%
Nc1cnc(N2CCc3cc(S(=O)(=O)Nc4c(F)cc(Cl)cc4F)cc(N4CCCC4=O)c32)nc1 | cell-free assay | – | competition with immobilised ligand | 1 µM | remaining binding | 92%
O=C1Nc2ccc(Cl)cc2C1=Cc1cc(Cl)c(O)c(Cl)c1 | cell-free assay | – | – | 0.5 µM | remaining signal | 92.4%
FC(F)c1nc2ccccc2n1-c1nc(N2CCOCC2)nc(N2CCOCC2)n1 | enzyme activity | inhibitor | – | 10 µM | remaining activity | 82%
CN([C@@H]1CCc2c(CC(=O)O)c3cc(S(C)(=O)=O)ccc3n2C1)S(=O)(=O)c1ccc(F)cc1 | cell-free assay | – | competition with immobilised ligand | 1 µM | remaining binding | 100%
Oc1cccc(-c2nc(N3CCOCC3)c3oc4ncccc4c3n2)c1 | enzyme activity | inhibitor | – | 10 µM | remaining activity | 77%
O=C1CCc2cc(Nc3cc(OC4CCOCC4)c([N+](=O)[O-])cc3Cl)ccc2N1 | cell-free assay | – | competition with immobilised ligand | 1 µM | remaining binding | 78%
COc1cc2ncnc(Nc3ccc(Oc4ccccc4)c(C)c3C)c2cc1OC | enzyme activity | inhibitor | – | 1 µM | inhibition | -1%
CO[C@@H](C)c1c(Nc2ccc([C@@H](N(C)C(=O)C3CCS(=O)(=O)CC3)C(F)(F)F)cc2)cnc2cc(Cl)nn12 | cell-free assay | – | competition with immobilised ligand | 1 µM | remaining binding | 100%
FC(F)(F)Oc1cccc(-c2cnc3ccc(-c4ccncc4)nn23)c1 | enzyme activity | inhibitor | radiometric | 5 µM | activity vs control | 85%
